Assay results reported in ChEMBL document CHEMBL2331331 (J Med Chem, 2013).
Active and inactive are the calls of the source. The rule behind the calls is not given here.

Tests used:
MV4-11 [1] = assay: Antitumor activity against FLT3-ITD-positive human MV4-11 cells xenografted in NOD-SCID mouse assessed as tumor growth inhibition at 3 mg/kg/day, po administered 18 days measured every 3 days for 18 days; type: functional, organism-based
Procedure, shortened: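 NOD-SCID mice (5–6 weeks) implanted sc with 1 × 10⁸/mL MV4-11 cells (100 μL) in serum-free medium. Grouped at 300–500 mm³, six per group, then dosed orally once daily for 18 days. Vehicle was 12.5% castor oil, 12.5% ethanol, 75% water. Tumor volume = long × short²/2, measured every 3 d.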

MV4-11 [2] = assay: Induction of apoptosis in human MV4-11 cells assessed as late apoptotic cells at 0.001 uM after 24 hrs by annexin V-FITC/propidium iodide staining-based FACS flow cytometric analysis (reference value: 4.28%); type: functional
[3] = target: T1, Receptor-type tyrosine-protein kinase FLT3 (Homo sapiens, UniProt P36888); assay: Inhibition of FLT3 in human MV4-11 cells assessed as inhibition of STAT5 phosphorylation after 20 hrs by Western blotting analysis; type: cell-based
T1 sequence (P36888 whole entry): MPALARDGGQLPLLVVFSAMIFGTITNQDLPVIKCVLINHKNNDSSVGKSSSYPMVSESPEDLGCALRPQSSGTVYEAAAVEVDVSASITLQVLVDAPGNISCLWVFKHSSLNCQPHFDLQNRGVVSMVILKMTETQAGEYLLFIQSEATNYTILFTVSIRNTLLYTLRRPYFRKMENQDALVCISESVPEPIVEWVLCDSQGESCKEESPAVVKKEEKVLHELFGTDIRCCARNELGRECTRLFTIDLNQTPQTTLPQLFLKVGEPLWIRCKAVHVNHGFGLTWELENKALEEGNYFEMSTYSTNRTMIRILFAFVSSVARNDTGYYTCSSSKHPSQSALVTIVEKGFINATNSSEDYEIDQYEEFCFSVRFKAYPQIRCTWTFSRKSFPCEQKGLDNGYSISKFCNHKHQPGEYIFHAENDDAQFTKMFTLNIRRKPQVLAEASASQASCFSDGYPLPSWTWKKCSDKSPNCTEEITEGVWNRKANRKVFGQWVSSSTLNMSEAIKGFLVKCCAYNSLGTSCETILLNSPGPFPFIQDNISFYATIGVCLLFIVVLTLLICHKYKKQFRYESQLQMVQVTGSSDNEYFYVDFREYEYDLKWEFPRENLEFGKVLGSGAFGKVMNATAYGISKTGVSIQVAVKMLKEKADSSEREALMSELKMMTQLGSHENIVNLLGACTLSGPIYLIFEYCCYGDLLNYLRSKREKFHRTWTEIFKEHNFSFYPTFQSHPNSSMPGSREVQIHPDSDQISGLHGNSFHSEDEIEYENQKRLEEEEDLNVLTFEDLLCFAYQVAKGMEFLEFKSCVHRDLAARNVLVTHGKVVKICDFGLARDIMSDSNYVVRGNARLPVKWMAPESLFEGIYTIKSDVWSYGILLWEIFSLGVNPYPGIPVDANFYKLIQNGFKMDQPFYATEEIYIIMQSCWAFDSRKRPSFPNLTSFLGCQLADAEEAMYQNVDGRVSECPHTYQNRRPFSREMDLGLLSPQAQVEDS

[4] = target: Dual specificity mitogen-activated protein kinase kinase 1 (Homo sapiens, UniProt Q02750); assay: Inhibition of MEK1 (unknown origin)
Dual specificity mitogen-activated protein kinase kinase 1, sequence (Q02750 whole entry): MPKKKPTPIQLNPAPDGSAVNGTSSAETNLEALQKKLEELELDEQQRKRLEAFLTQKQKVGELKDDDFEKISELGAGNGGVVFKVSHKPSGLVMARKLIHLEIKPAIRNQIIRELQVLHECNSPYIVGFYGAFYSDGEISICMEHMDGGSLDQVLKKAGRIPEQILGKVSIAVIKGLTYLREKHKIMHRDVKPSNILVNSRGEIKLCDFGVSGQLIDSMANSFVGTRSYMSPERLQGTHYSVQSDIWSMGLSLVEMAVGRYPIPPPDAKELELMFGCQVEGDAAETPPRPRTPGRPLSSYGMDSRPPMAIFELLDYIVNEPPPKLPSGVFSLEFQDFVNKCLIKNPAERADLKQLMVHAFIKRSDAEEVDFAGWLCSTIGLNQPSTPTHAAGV

[5] = target: T1, Receptor-type tyrosine-protein kinase FLT3; assay: Inhibition of FLT3 (unknown origin)
[6] = target: Mitogen-activated protein kinase kinase kinase 9 (Homo sapiens, UniProt P80192); assay: Inhibition of MLK1 (unknown origin)
Mitogen-activated protein kinase kinase kinase 9, sequence (P80192 whole entry): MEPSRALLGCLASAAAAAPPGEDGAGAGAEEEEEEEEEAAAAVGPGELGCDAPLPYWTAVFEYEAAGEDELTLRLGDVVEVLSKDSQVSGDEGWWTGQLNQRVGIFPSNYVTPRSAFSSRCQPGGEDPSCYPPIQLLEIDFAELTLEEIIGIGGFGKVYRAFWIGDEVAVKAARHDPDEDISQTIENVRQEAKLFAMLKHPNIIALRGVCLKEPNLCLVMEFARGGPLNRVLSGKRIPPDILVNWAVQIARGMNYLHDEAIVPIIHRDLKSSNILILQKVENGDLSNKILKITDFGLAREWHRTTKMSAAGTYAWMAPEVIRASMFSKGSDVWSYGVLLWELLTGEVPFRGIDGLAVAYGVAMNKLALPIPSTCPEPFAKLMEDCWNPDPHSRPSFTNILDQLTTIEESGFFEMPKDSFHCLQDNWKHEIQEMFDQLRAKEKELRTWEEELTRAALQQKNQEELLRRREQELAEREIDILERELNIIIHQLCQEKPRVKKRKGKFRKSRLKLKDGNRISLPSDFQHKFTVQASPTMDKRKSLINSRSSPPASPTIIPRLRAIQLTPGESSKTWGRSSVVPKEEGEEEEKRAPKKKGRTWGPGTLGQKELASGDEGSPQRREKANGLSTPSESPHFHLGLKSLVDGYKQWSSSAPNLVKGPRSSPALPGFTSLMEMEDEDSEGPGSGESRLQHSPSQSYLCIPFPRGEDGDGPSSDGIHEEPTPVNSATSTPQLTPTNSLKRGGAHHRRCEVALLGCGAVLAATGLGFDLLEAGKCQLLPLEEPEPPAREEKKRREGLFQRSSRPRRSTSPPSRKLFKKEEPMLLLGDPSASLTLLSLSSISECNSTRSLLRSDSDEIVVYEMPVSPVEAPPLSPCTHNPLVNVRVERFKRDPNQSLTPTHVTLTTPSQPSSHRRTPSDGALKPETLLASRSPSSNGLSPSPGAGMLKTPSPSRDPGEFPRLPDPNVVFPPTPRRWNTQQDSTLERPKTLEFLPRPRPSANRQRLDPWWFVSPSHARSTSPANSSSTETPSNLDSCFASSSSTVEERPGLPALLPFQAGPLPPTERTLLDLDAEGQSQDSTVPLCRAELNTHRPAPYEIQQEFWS

[7] = Cytotoxicity against human SK cells assessed as growth inhibition after 72 hrs by MTT assay
[8] = Inhibition of ERK (unknown origin); parameters: species or system Homo sapiens
DU-145 = assay: Cytotoxicity against human DU145 cells assessed as growth inhibition after 72 hrs by MTT assay; conditions: DU-145, 72 h
Aurora kinase A = Aurora kinase A (Homo sapiens, UniProt O14965); assay: Inhibition of aurora-A (unknown origin)
Aurora kinase A, sequence (O14965 whole entry): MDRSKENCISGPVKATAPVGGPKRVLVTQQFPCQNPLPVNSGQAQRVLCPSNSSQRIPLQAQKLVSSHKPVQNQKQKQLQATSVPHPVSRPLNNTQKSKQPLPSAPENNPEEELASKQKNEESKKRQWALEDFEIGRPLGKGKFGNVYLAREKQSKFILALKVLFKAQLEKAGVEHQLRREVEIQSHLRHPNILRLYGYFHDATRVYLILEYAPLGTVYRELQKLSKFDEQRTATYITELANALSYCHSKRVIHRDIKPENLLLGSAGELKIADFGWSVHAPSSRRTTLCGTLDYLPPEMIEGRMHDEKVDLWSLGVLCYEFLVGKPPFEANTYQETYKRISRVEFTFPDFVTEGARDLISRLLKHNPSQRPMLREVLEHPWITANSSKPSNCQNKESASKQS

[9] = target: Megakaryocyte-associated tyrosine-protein kinase (Homo sapiens, UniProt P42679); assay: Inhibition of CTK (unknown origin)
Megakaryocyte-associated tyrosine-protein kinase, sequence (P42679 whole entry): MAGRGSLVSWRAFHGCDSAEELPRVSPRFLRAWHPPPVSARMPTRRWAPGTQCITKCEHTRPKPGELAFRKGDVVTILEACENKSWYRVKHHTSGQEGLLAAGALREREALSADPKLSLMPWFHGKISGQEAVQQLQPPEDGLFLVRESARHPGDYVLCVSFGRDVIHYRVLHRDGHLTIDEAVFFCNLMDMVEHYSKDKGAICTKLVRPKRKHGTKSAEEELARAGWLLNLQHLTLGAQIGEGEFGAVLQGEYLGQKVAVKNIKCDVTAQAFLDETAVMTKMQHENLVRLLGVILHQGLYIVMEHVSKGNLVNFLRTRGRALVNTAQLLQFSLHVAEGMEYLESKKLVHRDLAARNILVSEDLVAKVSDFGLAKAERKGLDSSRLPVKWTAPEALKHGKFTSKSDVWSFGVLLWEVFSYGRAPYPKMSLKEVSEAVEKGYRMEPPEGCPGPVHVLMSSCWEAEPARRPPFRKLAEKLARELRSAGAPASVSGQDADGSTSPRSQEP

Jurkat = assay: Cytotoxicity against human Jurkat cells assessed as growth inhibition after 72 hrs by MTT assay
[10] = Apparent half life in Sprague-Dawley rat at 10 mg/kg/day, po; type: ADME, organism-based; parameters: route oral; conditions: in vivo, read-out: t1/2(app) (converted)
Myotonin-protein kinase = Myotonin-protein kinase (Homo sapiens, UniProt Q09013); assay: Inhibition of DMPK (unknown origin)
Myotonin-protein kinase, sequence (Q09013 whole entry): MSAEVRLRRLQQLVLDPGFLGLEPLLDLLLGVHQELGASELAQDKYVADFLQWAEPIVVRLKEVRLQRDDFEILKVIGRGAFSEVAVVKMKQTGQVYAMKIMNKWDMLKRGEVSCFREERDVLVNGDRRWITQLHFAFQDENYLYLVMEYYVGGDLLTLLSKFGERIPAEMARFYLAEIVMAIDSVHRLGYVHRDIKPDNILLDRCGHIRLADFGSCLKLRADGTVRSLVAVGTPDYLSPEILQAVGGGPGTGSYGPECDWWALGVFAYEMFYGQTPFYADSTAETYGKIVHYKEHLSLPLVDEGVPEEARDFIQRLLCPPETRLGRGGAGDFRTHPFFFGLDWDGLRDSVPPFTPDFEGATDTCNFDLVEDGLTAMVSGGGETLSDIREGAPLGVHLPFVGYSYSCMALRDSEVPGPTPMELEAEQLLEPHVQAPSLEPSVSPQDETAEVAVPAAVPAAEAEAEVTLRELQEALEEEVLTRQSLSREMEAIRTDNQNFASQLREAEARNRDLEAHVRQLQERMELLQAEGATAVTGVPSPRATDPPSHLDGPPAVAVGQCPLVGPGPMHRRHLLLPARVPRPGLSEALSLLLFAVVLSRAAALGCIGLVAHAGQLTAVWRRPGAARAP

SMMC-7721 = assay: Cytotoxicity against human SMMC7721 cells assessed as growth inhibition after 72 hrs by MTT assay; conditions: SMMC-7721, 72 h
[11] = target: Receptor-type tyrosine-protein kinase FLT3 (Homo sapiens, UniProt P36888, ITD); assay: Binding affinity to FLT3-ITD mutant (unknown origin)
TT = assay: Cytotoxicity against human TT cells assessed as growth inhibition after 72 hrs by MTT assay
MV4-11 [12] = assay: Induction of apoptosis in FLT3-ITD-positive human MV4-11 cells xenografted in NOD-SCID mouse assessed as increase in apoptotic cells at 10 mg/kg/day, po by TUNEL assay; type: functional, organism-based; conditions: TDE = time-dependent effect
Procedure, shortened: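 Mice (NOD-SCID) bearing sc MV4-11 tumors given 10 mg/kg/d by oral gavage. Tumors removed after 2–4 days and formalin-fixed. Sections immunostained for Ki67 (proliferation) or p-STAT5, or TUNEL-stained (apoptosis). Imaged by light microscopy and compared with vehicle group.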

[13] = target: Tyrosine-protein kinase SYK (Homo sapiens, UniProt P43405); assay: Inhibition of SYK (unknown origin)
MKN-45 = assay: Cytotoxicity against human MKN45 cells assessed as growth inhibition after 72 hrs by MTT assay; conditions: MKN-45, 72 h
MV4-11 [14] = assay: Induction of apoptosis in human MV4-11 cells assessed as early apoptotic cells at 0.001 uM after 24 hrs by annexin V-FITC/propidium iodide staining-based FACS flow cytometric analysis (reference value: 1.61%); type: functional
MV4-11 [15] = assay: Induction of apoptosis in human MV4-11 cells assessed as late apoptotic cells at 0.003 uM after 24 hrs by annexin V-FITC/propidium iodide staining-based FACS flow cytometric analysis (reference value: 4.28%); type: functional
MV4-11 [16] = assay: Induction of apoptosis in human MV4-11 cells after 24 hrs by annexin V-FITC/propidium iodide staining-based FACS flow cytometric analysis; type: functional, cell-based
HeLa = assay: Cytotoxicity against human HeLa cells assessed as growth inhibition after 72 hrs by MTT assay; type: functional, cell-based
Procedure, shortened: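 MTT viability assay with serial inhibitor dilutions for 72 h at 37 °C, then MTT for 2–4 h and OD read at 570 nm. Leukemia lines were seeded at (1–4) × 10⁴ cells/well and lysed with 20% acidified SDS. Adherent lines were seeded at (2–5) × 10³ cells/well, dosed after 24 h and dissolved in DMSO. Triplicate; mean ± SD.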

[17] = AUC (0 to 24 hrs) in Sprague-Dawley rat at 10 mg/kg/day, po; type: ADME, organism-based; parameters: dose 10 mg/kg/day, time < 24 hr, route oral; conditions: plasma

IC50 [3]: 3 nM | IC50 [4]: > 10 µM | IC50 [5]: 39 nM | IC50 [6]: > 10 µM | IC50 [8]: > 10 µM | IC50 (Aurora kinase A): > 10 µM | IC50 [9]: > 10 µM | half-life [10]: 756 min | IC50 (Myotonin-protein kinase): > 10 µM | Kd [11]: 4.3 nM | IC50 [13]: > 10 µM | AUC at 24 h [17]: 319 µg·h/mL
Compound: O=C(Nc1ccc(Oc2ncnc3[nH]ncc23)cc1)Nc1ccc(Cl)c(C(F)(F)F)c1
TGI (MV4-11 [1]): Active | Activity (MV4-11 [2]): 5.5% | IC50 [7]: > 10 µM | IC50 (DU-145): > 10 µM | IC50 (Jurkat): 8.72 µM | IC50 (SMMC-7721): > 10 µM | IC50 (TT): 3.42 µM | Activity (MV4-11 [12]): tde | IC50 (MKN-45): 8.23 µM | Activity (MV4-11 [14]): 4.15% | Activity (MV4-11 [15]): 7.11% | Activity (MV4-11 [16]): Dose-dependent effect | IC50 (HeLa): > 10 µM
